The values that follow come from ChEMBL document CHEMBL4052686, “Synthesis and antibacterial activity of 5-methylphenanthridium derivatives as FtsZ inhibitors” (2017).

Calls of active or inactive are those of the source. The rule behind the calls is not given here. Where only a bound is given, the exact number is not on record here.

The test system of assay [1] is Bacillus subtilis. In words: Antibacterial activity against penicillin-susceptible Bacillus subtilis ATCC 9372 incubated for 24 hrs by tube-dilution method. Format: functional. As to conditions: ATCC 9372, 24 h. A digest of the protocol: (§1)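 MIC by tube dilution per NCCLS; B. subtilis ATCC9372, E. coli ATCC25922, P. aeruginosa ATCC27853 and S. aureus ATCC25923 are penicillin-susceptible strains.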

The test system of assay [2] is Escherichia coli. In words: Antibacterial activity against penicillin-susceptible Escherichia coli ATCC 25922 incubated for 24 hrs by tube-dilution method. It is filed as functional. The following applies: ATCC 25922, 24 h. A digest of the protocol: as §1
The test system of assay [3] is Pseudomonas aeruginosa. In words: Antibacterial activity against penicillin-susceptible Pseudomonas aeruginosa ATCC 27853 incubated for 24 hrs by tube-dilution method. It is filed as functional. As to conditions: ATCC 27853, 24 h. The procedure, abridged: as §1
The test system of assay [4] is Staphylococcus aureus. In words: Antibacterial activity against penicillin-susceptible Staphylococcus aureus ATCC 25923 incubated for 24 hrs by tube-dilution method. It is filed as functional. As to conditions: ATCC 25923, 24 h. A digest of the protocol:
as §1

The test system of assay [5] is Staphylococcus aureus. The assay can be described thus: Antibacterial activity against […] Staphylococcus aureus ATCC 29213 incubated for 24 hrs by tube-dilution method. Format: functional. The following applies: ATCC 29213, 24 h. The procedure, abridged:
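Broth tube-dilution MIC run as NCCLS recommends, against the […] S. aureus strain ATCC29213.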

The test system of assay [6] is Staphylococcus aureus. The assay can be described thus: Antibacterial activity against penicillin-resistant Staphylococcus aureus clinical isolates incubated for 24 hrs by tube-dilution method. Format: functional.
Assay [7] concerns Staphylococcus epidermidis. In words: Antibacterial activity against penicillin-resistant Staphylococcus epidermidis clinical isolates incubated for 24 hrs by tube-dilution method. Format: functional.
Assay [8] deals with Streptococcus pyogenes. In words: Antibacterial activity against penicillin-susceptible Streptococcus pyogenes clinical isolates incubated for 24 hrs by tube-dilution method. Format: functional.
Assay [9] has as its system Streptococcus pyogenes. The assay can be described thus: Antibacterial activity against penicillin-resistant Streptococcus pyogenes clinical isolates incubated for 24 hrs by tube-dilution method. Format: functional.
Assay [10] relates to Bacillus subtilis. The assay can be described thus: Inhibition of FtsZ in penicillin-susceptible Bacillus subtilis ATCC 9372 assessed as lowest drug concentration causing inhibition of cell division incubated for 5 hrs by phase-contrast light microscopy. A digest of the protocol:
(§2)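 Cell division inhibition judged from bacterial cell morphology under phase-contrast light microscopy, scored as lowest concentration altering division; penicillin-susceptible strains B. subtilis ATCC9372, E. coli ATCC25922, P. aeruginosa ATCC27853, S. aureus ATCC25923.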

Assay [11] concerns Streptococcus pyogenes. The assay can be described thus: Potency index, ratio of MIC for oxacillin sodium to MIC for test compound against penicillin-susceptible Streptococcus pyogenes clinical isolates incubated for 24 hrs by tube-dilution method. It is filed as functional.
Assay [12] deals with Escherichia coli. The assay can be described thus: Inhibition of FtsZ in penicillin-susceptible Escherichia coli ATCC 25922 assessed as lowest drug concentration causing inhibition of cell division incubated for 5 hrs by phase-contrast light microscopy. The procedure, abridged:
as §2

Assay [13] has as its system Pseudomonas aeruginosa. In words: Inhibition of FtsZ in penicillin-susceptible Pseudomonas aeruginosa ATCC 27853 assessed as lowest drug concentration causing inhibition of cell division incubated for 5 hrs by phase-contrast light microscopy. The procedure, abridged:
as §2

For assay [14], the system named is Streptococcus pyogenes. The assay can be described thus: Potency index, ratio of MIC for sanguinarine to MIC for test compound against penicillin-susceptible Streptococcus pyogenes clinical isolates incubated for 24 hrs by tube-dilution method. It is filed as functional.
Assay [15] deals with Staphylococcus aureus. The assay can be described thus: Inhibition of FtsZ in penicillin-susceptible Staphylococcus aureus ATCC 25923 assessed as lowest drug concentration causing inhibition of cell division incubated for 5 hrs by phase-contrast light microscopy. A digest of the protocol: as §2
Assay [16] has as its system Bacillus subtilis. The assay can be described thus: Potency index, ratio of MIC for curcumin to MIC for test compound against penicillin-susceptible Bacillus subtilis ATCC 9372 incubated for 24 hrs by tube-dilution method. It is filed as functional.
The subject of assay [17] is Bacillus subtilis. The assay can be described thus: Potency index, ratio of MIC for sanguinarine to MIC for test compound against penicillin-susceptible Bacillus subtilis ATCC 9372 incubated for 24 hrs by tube-dilution method. It is filed as functional.
In assay [18] the test system is Bacillus subtilis. In words: Potency index, ratio of MIC for ciprofloxaxin to MIC for test compound against penicillin-susceptible Bacillus subtilis ATCC 9372 incubated for 24 hrs by tube-dilution method. Format: functional.
The subject of assay [19] is Bacillus subtilis. The assay can be described thus: Potency index, ratio of MIC for oxacillin sodium to MIC for test compound against penicillin-susceptible Bacillus subtilis ATCC 9372 incubated for 24 hrs by tube-dilution method. It is filed as functional.
Another assay is filed under the species Sus scrofa. The assay can be described thus: Induction of porcine tubulin polymerisation at 2 times MIC for penicillin-resistant Staphylococcus aureus by fluorescence microscopy. A digest of the protocol:
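Polymerisation of mammalian tubulin measured with a commercial tubulin assay kit, read by fluorescence of the kit reporter, with paclitaxel as the positive control for enhanced polymerisation.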

For the compound `Cc1cccc2c3ccccc3c[n+](C)c12.[Cl-]`, the MIC was 4 µg/mL against Bacillus subtilis [1]; more than 128 µg/mL against Escherichia coli [2]; more than 128 µg/mL with Pseudomonas aeruginosa [3]; 128 µg/mL against Staphylococcus aureus [4]; more than 128 µg/mL in the assay with Staphylococcus aureus [5]; 4 µg/mL in the assay on Staphylococcus aureus [6]. The MIC in assay [7] was 128 µg/mL; with Streptococcus pyogenes [8], 4 µg/mL; in the assay on Streptococcus pyogenes [9], 8 µg/mL; with Bacillus subtilis [10], 4 µg/mL; in the assay with Escherichia coli [12], more than 128 µg/mL; in the assay on Pseudomonas aeruginosa [13], more than 128 µg/mL. Further, the MIC in the assay on Staphylococcus aureus [15] is 128 µg/mL. For the same compound, the Ratio with Streptococcus pyogenes [11] is 4; with Streptococcus pyogenes [14], 2; with Bacillus subtilis [16] it was 8; in the assay with Bacillus subtilis [17], 2; with Bacillus subtilis [18] it was 2; in the assay with Bacillus subtilis [19] it was 2. Further, in the assay filed under Sus scrofa, the outcome was inactive.
Turning to `CSc1ccc2c(c1)c1ccccc1c[n+]2C.[Cl-]`, the MIC with Bacillus subtilis [1] was 8 µg/mL; against Escherichia coli [2], more than 128 µg/mL; against Pseudomonas aeruginosa [3], more than 128 µg/mL; against Staphylococcus aureus [4] it was 128 µg/mL; in the assay on Staphylococcus aureus [5], more than 128 µg/mL; against Staphylococcus aureus [6], 32 µg/mL. Also, the MIC in assay [7] was more than 128 µg/mL; in the assay with Streptococcus pyogenes [8], 32 µg/mL; against Streptococcus pyogenes [9], 32 µg/mL; in the assay with Bacillus subtilis [10], 8 µg/mL; in the assay on Escherichia coli [12], 128 µg/mL; with Pseudomonas aeruginosa [13], more than 128 µg/mL. In the assay on Staphylococcus aureus [15], the MIC worked out at 128 µg/mL. For the same compound, in the assay listed under Sus scrofa, the outcome was inactive.
As to `C[n+]1cc2ccccc2c2ccccc21.[Cl-]`, the MIC in the assay on Bacillus subtilis [1] was 16 µg/mL; with Escherichia coli [2] it was more than 128 µg/mL; in the assay on Pseudomonas aeruginosa [3] it was 128 µg/mL; against Staphylococcus aureus [4], more than 128 µg/mL; against Staphylococcus aureus [5] it was more than 128 µg/mL; in the assay on Staphylococcus aureus [6], 32 µg/mL. The MIC was more than 128 µg/mL in assay [7]; 32 µg/mL against Streptococcus pyogenes [8]; 32 µg/mL in the assay on Streptococcus pyogenes [9]; 16 µg/mL in the assay on Bacillus subtilis [10]; more than 128 µg/mL in the assay on Escherichia coli [12]; 128 µg/mL with Pseudomonas aeruginosa [13]. Also, the MIC in the assay with Staphylococcus aureus [15] is more than 128 µg/mL. For the same compound, in the assay filed under Sus scrofa, the outcome was inactive.
With `C[n+]1cc2ccccc2c2cc(Cl)ccc21.[Cl-]`, the MIC against Bacillus subtilis [1] was 16 µg/mL; in the assay on Escherichia coli [2] it was 128 µg/mL; against Pseudomonas aeruginosa [3], more than 128 µg/mL; against Staphylococcus aureus [4], more than 128 µg/mL; against Staphylococcus aureus [5], more than 128 µg/mL; against Staphylococcus aureus [6] it was 32 µg/mL. For the same compound, the MIC is more than 128 µg/mL in assay [7]; 32 µg/mL in the assay on Streptococcus pyogenes [8]; 32 µg/mL in the assay with Streptococcus pyogenes [9]; 16 µg/mL with Bacillus subtilis [10]; 128 µg/mL with Escherichia coli [12]; more than 128 µg/mL in the assay with Pseudomonas aeruginosa [13]. The MIC with Staphylococcus aureus [15] is more than 128 µg/mL. Moreover, the result in the assay listed under Sus scrofa was inactive.
For `C[n+]1cc2c3c(ccc2c2ccc4cc5c(cc4c21)OCO5)OCO3`, the MIC with Bacillus subtilis [1] was 8 µg/mL; against Escherichia coli [2], more than 128 µg/mL; against Pseudomonas aeruginosa [3], more than 128 µg/mL; in the assay on Staphylococcus aureus [4] it was 8 µg/mL; against Staphylococcus aureus [5], 8 µg/mL; with Staphylococcus aureus [6] it was 4 µg/mL. Moreover, the MIC in assay [7] is 64 µg/mL; with Streptococcus pyogenes [8], 8 µg/mL; with Streptococcus pyogenes [9], 8 µg/mL; in the assay with Bacillus subtilis [10], 8 µg/mL; with Escherichia coli [12] it was more than 128 µg/mL; with Pseudomonas aeruginosa [13], more than 128 µg/mL. Further, the MIC with Staphylococcus aureus [15] amounted to 8 µg/mL.
Take `C[n+]1cc2ccccc2c2cc(C(C)(C)C)ccc21.[Cl-]`: the MIC in the assay with Bacillus subtilis [1] is 8 µg/mL; in the assay with Escherichia coli [2], more than 128 µg/mL; with Pseudomonas aeruginosa [3], more than 128 µg/mL; against Staphylococcus aureus [4], 64 µg/mL; against Staphylococcus aureus [5], more than 128 µg/mL; in the assay with Staphylococcus aureus [6], 16 µg/mL. Further, the MIC in assay [7] is 128 µg/mL; in the assay with Streptococcus pyogenes [8] it was 16 µg/mL; against Streptococcus pyogenes [9] it was 16 µg/mL; in the assay with Bacillus subtilis [10], 8 µg/mL; in the assay with Escherichia coli [12] it was 128 µg/mL; in the assay with Pseudomonas aeruginosa [13] it was more than 128 µg/mL. Also, the MIC in the assay on Staphylococcus aureus [15] worked out at 64 µg/mL. Moreover, the outcome in the assay filed under Sus scrofa was inactive.
